Measured values: ChEMBL document CHEMBL2176891, “Structural investigation of anti-Trypanosoma cruzi 2-iminothiazolidin-4-ones allows the identification of agents with efficacy in infected mice” (J Med Chem, 2012)
Active and inactive are the calls of the source. The rule behind the calls is not given here.

Experiments:
Trypanosoma cruzi [1] = test: Antitrypanosomal activity against Trypanosoma cruzi; type: functional, organism-based
[2] = target: Cruzipain (Trypanosoma cruzi) (UniProt P25779); test: (§1) Inhibition of Trypanosoma cruzi recombinant cruzain using Z-FR-AMC as substrate at 20 uM preincubated for 10 mins before substrate addition
Cruzipain (Trypanosoma cruzi), sequence (P25779 123-467 limits assumed): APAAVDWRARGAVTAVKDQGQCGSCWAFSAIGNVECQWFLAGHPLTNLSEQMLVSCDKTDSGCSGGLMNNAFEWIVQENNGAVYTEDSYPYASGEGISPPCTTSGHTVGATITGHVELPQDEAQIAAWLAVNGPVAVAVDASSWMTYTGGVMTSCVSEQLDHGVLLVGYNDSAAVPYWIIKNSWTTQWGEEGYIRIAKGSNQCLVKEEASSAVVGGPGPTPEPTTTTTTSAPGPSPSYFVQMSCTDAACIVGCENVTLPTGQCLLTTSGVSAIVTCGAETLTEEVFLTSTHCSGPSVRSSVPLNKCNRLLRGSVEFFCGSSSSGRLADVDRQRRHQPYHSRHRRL

Cruzipain [3] = target: T1, Cruzipain (Trypanosoma cruzi, UniProt P25779); test: as §1
T1 sequence (P25779 whole entry): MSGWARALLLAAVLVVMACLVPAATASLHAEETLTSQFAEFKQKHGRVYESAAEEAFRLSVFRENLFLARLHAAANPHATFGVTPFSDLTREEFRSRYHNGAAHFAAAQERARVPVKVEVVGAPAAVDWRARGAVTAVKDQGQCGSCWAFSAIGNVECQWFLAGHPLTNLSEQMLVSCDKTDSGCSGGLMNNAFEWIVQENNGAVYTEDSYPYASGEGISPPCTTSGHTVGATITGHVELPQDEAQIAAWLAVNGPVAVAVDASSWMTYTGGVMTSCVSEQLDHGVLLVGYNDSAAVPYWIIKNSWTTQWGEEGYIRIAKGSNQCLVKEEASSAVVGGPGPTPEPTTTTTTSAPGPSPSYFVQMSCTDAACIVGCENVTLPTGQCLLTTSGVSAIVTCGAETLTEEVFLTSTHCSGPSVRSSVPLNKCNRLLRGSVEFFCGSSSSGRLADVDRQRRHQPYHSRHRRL

[4] = Cytotoxicity against BALB/c mouse splenocytes assessed as highest nontoxic concentration by measuring [3H]-thymidine incorporation after 24 hrs by beta-radiation counting; type: cell-based, Splenocyte; settings: for MNTC at 24 h: mouse, splenocytes, read-out: Activity; for highest nontoxic concentration: Mus musculus, Splenocyte, read-out: IC50
Procedure, shortened: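 BALB/c splenocytes, 5 × 10⁶ cells/well in RPMI-1640 with 10% FBS. Compound in DMSO at 1.0, 10 and 100 μg/mL or more, triplicate; untreated and saponin controls. 24 h at 37 °C, 5% CO₂. 1.0 μCi ³H-thymidine added, incorporation read by β-counting as % of untreated. Highest nontoxic concentration estimated.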

Trypanosoma cruzi [5] = test: Antitrypanosomal activity against trypomastigotes of Trypanosoma cruzi Y infected in LLC-MK2 cells assessed as parasite motility after 24 hrs; type: functional, organism-based; settings: LLC-MK2, 24 h
Procedure, shortened: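 Y strain bloodstream trypomastigotes taken from LLC-MK2 culture supernatant, 4 × 10⁵ cells/well. Five compound concentrations (DMSO), triplicate, 24 h at 37 °C, 5% CO₂. Viable parasites judged by motility in a Neubauer chamber. Inhibition calculated relative to untreated culture; IC50 by nonlinear regression.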

Trypanosoma cruzi [6] = test: Inhibition of trypomastigotes of Trypanosoma cruzi Y invasion to mouse peritoneal macrophages at 50 uM […]; type: functional, organism-based
Trypanosoma cruzi [7] = test: Antitrypanosomal activity against trypomastigotes of Trypanosoma cruzi Y infected in mouse peritoneal macrophages assessed as reduction of intracellular parasite level at 10 uM after 4 days; type: functional, organism-based
Procedure, shortened: (§2)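 Peritoneal exudate macrophages, 2 × 10⁵/well on coverslips, infected with Y strain trypomastigotes at 10 parasites per macrophage for 2 h, then washed. Compound in DMSO added for 6 h, medium replaced, culture continued 4 days. After methanol fixation and Giemsa staining, 100 cells per slide counted for % infected macrophages and amastigotes per cell. IC50 based on % infected cells versus untreated.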

[8] = target: Cruzipain (Trypanosoma cruzi) (UniProt P25779); test: Inhibition of Trypanosoma cruzi recombinant cruzain using Z-FR-AMC as substrate at 100 uM preincubated for 10 mins before substrate addition
Procedure, shortened: (§3)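 Recombinant cruzain preincubated 10 min at room temperature with compound (DMSO) in phosphate buffer containing EDTA, 100 mM NaCl and DTT. Z-FR-AMC then added; final 0.5 nM enzyme and 2 μM substrate. Fluorescence read at 1, 5 and 10 min; % inhibition versus no-inhibitor control. Single-point values are triplicate means; IC50 by nonlinear regression from multiple concentrations. Some runs used 0.01% Triton X-100.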

Trypanosoma cruzi [9] = test: Antitrypanosomal activity against epimastigotes of Trypanosoma cruzi Y in axenic culture assessed as parasite motility after 11 days; settings: 264 h
[10] = Selectivity index, ratio of IC50 for concanavalin A-stimulated BALB/c mouse splenocytes to IC50 for trypomastigotes of Trypanosoma cruzi Y infected in mouse peritoneal macrophages
Procedure, shortened: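 Ratio of splenocyte IC50 to IC50 against intracellular parasites in Y strain-infected peritoneal macrophages (4-day assay).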

[11] = Antiproliferative activity against concanavalin A-stimulated BALB/c mouse splenocytes after 72 hrs by AlamarBlue assay; type: cell-based; settings: Splenocyte
Procedure, shortened: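 Splenocytes from BALB/c mice at 5 × 10⁶ cells/well in RPMI-1640 with 10% FBS, stimulated with 2.0 μg/mL concanavalin A. Compounds in DMSO, six concentrations in triplicate. Controls: con A alone, no con A, and con A plus 0.01 μg/mL cyclosporin A. 72 h at 37 °C, 5% CO₂. AlamarBlue for 1 h, fluorescence ex 530/em 590 nm. IC50 by nonlinear regression.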

Trypanosoma cruzi [12] = test: Antitrypanosomal activity against trypomastigotes of Trypanosoma cruzi Y infected in mouse peritoneal macrophages assessed as reduction of intracellular parasite level after 4 days; type: functional, organism-based; settings: 96 h; procedure, shortened: as §2
Cathepsin S = Cathepsin S (Homo sapiens, UniProt P25774); test: Inhibition of recombinant cathepsin S using ZFR-pNA as substrate preincubated for 45 mins
Cathepsin S, sequence (P25774 whole entry): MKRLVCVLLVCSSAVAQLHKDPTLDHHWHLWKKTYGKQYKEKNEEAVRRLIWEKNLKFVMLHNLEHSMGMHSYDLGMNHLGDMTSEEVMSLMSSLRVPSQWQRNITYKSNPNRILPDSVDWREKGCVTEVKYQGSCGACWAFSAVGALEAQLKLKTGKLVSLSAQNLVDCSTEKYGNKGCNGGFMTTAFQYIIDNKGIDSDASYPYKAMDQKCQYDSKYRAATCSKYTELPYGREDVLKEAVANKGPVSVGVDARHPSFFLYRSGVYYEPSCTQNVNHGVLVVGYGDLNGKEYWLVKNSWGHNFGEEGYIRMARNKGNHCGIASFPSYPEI
Procedure, shortened: (§4)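 Recombinant cathepsin L or S activated with 1 mM DTT in 0.1 M acetate pH 5.5. Preincubated 45 min at room temperature with compound in phosphate buffer with 0.1% BSA, 1 mM EDTA and 0.001% Tween. Z-FR-pNA added, reaction 5 min; final 30 nM enzyme and 5.0 μM substrate. Triplicate runs; IC50 from at least seven concentrations.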

Procathepsin L [13] = target: T2, Procathepsin L (Homo sapiens, UniProt P07711); test: Inhibition of recombinant cathepsin L using ZFR-pNA as substrate at 100 uM preincubated for 45 mins; procedure, shortened: as §4
Target sequence in this assay (P07711 114-333 limits assumed): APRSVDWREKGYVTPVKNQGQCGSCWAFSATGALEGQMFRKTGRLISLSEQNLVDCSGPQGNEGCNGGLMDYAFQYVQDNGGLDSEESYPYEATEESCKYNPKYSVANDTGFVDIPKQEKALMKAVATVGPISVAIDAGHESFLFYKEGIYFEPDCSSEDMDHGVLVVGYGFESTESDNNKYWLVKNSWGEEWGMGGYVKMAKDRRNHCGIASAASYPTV

Procathepsin L [14] = target: T2, Procathepsin L; test: Inhibition of recombinant cathepsin L using ZFR-pNA as substrate preincubated for 45 mins; procedure, shortened: as §4
Target sequence in this assay (P07711 whole entry): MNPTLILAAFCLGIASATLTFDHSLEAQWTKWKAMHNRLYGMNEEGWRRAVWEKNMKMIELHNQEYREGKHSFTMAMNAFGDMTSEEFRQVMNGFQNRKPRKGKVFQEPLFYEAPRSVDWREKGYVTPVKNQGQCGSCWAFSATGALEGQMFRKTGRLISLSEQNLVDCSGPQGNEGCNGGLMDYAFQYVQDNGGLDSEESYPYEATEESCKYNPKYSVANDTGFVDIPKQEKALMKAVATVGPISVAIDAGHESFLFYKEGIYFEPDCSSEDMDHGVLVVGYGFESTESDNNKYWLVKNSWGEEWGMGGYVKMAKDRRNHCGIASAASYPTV

[15] = Solubility of the compound in 0.1 M sodium acetate pH 5.5; type: physicochemical; settings: buffer
Cruzipain [16] = target: T1, Cruzipain; test: Inhibition of Trypanosoma cruzi recombinant cruzain using Z-FR-AMC as substrate preincubated for 10 mins before substrate addition; procedure, shortened: as §3
[17] = target: Cruzipain (Trypanosoma cruzi) (UniProt P25779); test: Inhibition of Trypanosoma cruzi recombinant cruzain using Z-FR-AMC as substrate at 20 uM preincubated for 10 mins before substrate addition in presence of 0.01% of Triton X-100; procedure, shortened: as §3
Trypanosoma cruzi [18] = test: Induction of ultrastructural alteration of trypomastigotes of Trypanosoma cruzi Y at 3.9 uM by scanning electron microscopy; type: functional, organism-based
Procedure, shortened: (§5)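 Y strain bloodstream trypomastigotes and infected macrophages exposed to 3.9 μM compound, then examined by transmission and scanning electron microscopy.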

Trypanosoma cruzi [19] = test: Induction of ultrastructural alteration of trypomastigotes of Trypanosoma cruzi Y at 3.9 uM by transmission electron microscopy; type: functional, organism-based; procedure, shortened: as §5
Trypanosoma cruzi [20] = test: Antitrypanosomal activity against trypomastigotes of Trypanosoma cruzi Y infected in BALB/c mouse assessed as reduction of blood parasite level at 250 umol/kg, po qd for 5 days; type: functional; parameters: scale not given: the % may be the effect or the level left
Procedure, shortened: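 Female BALB/c mice, 6–8 weeks old, infected ip with 10⁴ Y strain bloodstream trypomastigotes in saline; six mice per group. From day 5 postinfection, 250 μmol/kg given orally by gavage once daily for 5 days. Fresh-blood parasitemia counted in a hemocytometer. Reduction = (vehicle − treated)/vehicle × 100, using day 5 of treatment; two independent experiments.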

Mus musculus [21] = test: Toxicity in BALB/c mouse assessed as mortality at 250 umol/kg, po qd for 5 days; type: organism-based; settings: in vivo, 120 h
Procedure, shortened: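 Female BALB/c mice, 6–8 weeks old, were infected i.p. with 10⁴ Y strain bloodstream trypomastigotes in saline and randomly grouped, six per group. From day 5 postinfection, drug was given orally by gavage at 250 μmol/kg once daily for five consecutive days. Blood parasites were counted by hemocytometer, and survival was followed for one month. Untreated and benznidazole-treated infected mice served as controls.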

Mus musculus [22] = test: Toxicity in BALB/c mouse assessed as reduction in body weight at 250 umol/kg, po qd for 5 days; type: organism-based; settings: in vivo, 120 h
Trypanosoma cruzi [23] = test: Antitrypanosomal activity against epimastigotes of Trypanosoma cruzi Y assessed as reduction of proteolytic activity using gelatin as substrate after 48 hrs by zymography assays

SMILES | inhibition [2] | MNTC at 24 h [4] | IC50 (Trypanosoma cruzi [5]) | Activity (Trypanosoma cruzi [7]) | IC50 (Trypanosoma cruzi [9]) | inhibition (Procathepsin L [13]) | IC50 (Procathepsin L [14]) | also measured
Cc1ccc(SC/C=N/N=C2\NC(=O)C(C)S2)cc1 (stereo not given) |  |  |  |  |  |  |  | IC50 (Trypanosoma cruzi [1]): 80.4 µM
C/C(COc1ccccc1)=N\Nc1nc(-c2ccccc2)cs1 | inactive | 50 µg/mL | 19.6 µM |  |  |  |  | IC50 (Cruzipain [3]): > 20 µM
C/C(COc1ccccc1)=N\Nc1nc(-c2ccncc2)cs1 |  | 100 µg/mL | 3.9 µM | inactive | 4 µM |  |  | inhibition (Trypanosoma cruzi [6]): inactive; inhibition [8]: 13.3%
C/C(COc1ccccc1)=N\N=C1/NC(=O)CS1 | 0% | > 100 µg/mL | 19 µM |  | 23.2 µM | 1% | > 100 µM | Ratio IC50 [10]: 10; IC50 [11]: 98 µM; IC50 (Trypanosoma cruzi [12]): 19.5 µM; IC50 (Cathepsin S): > 100 µM; highest nontoxic concentration [4]: > 200 µM
C/C(COc1ccccc1)=N\N=C1\SC(c2ccccc2)C(=O)N1C (racemic) | 27% | > 100 µg/mL | 18 µM |  | 12 µM |  |  | solubility [15]: Insoluble; IC50 (Cruzipain [16]): ND(Insoluble)
CCC1S/C(=N/N=C(\C)COc2ccccc2)N(c2ccccc2)C1=O (racemic) | 66% | 100 µg/mL | 5.8 µM | Active | 11.1 µM | 4% | > 100 µM | IC50 (Cathepsin S): > 100 µM; IC50 (Cruzipain [16]; read-out: IC50): 9.5 µM; inhibition [17]: 64%
C/C(COc1ccccc1)=N\N=C1\SC(C(C)C)C(=O)N1c1ccccc1 (racemic) | 78% | > 100 µg/mL | 6.1 µM | Active | 4.9 µM | 10% | > 100 µM | inhibition (Trypanosoma cruzi [6]): Active; Ratio IC50 [10]: 25; IC50 [11]: > 262 µM; IC50 (Trypanosoma cruzi [12]): 10.1 µM; Activity (Trypanosoma cruzi [18]): Active; Activity (Trypanosoma cruzi [19]): Active; IC50 (Cathepsin S): > 100 µM; IC50 (Cruzipain [16]; read-out: IC50): 6.6 µM; inhibition [17]: 81%; highest nontoxic concentration [4]: > 262 µM; Activity (Trypanosoma cruzi [20]): 89.6%; Activity (Mus musculus [21]): Non-toxic; Activity (Mus musculus [22]): Non-toxic; Activity (Trypanosoma cruzi [23]): Dose-dependent effect
C/C(COc1ccccc1)=N\N=C1\SC(c2ccccc2)C(=O)N1c1ccccc1 (racemic) | 43% | > 100 µg/mL | 11.1 µM |  | 15.6 µM | 15% |  | solubility [15]: Insoluble; IC50 (Cruzipain [16]): ND(Insoluble)
C/C(COc1ccccc1)=N\N=C1\SC(c2ccccc2)C(=S)N1c1ccccc1 (racemic) | 72% | 100 µg/mL | 11.2 µM |  | 4.2 µM | 89% | 10.8 µM | IC50 (Cruzipain [16]; read-out: IC50): 7 µM; inhibition [17]: 79%
C/C(COc1ccccc1)=N\N=C1/NC(=O)C(c2ccccc2)S1 (racemic) | 63% | 25 µg/mL | 18.7 µM |  | 34.8 µM |  |  | inhibition [8]: 63%; solubility [15]: Insoluble
O=C(Cn1ccnc1[N+](=O)[O-])NCc1ccccc1 [BENZNIDAZOLE] |  |  | 6.2 µM | Active | 6.6 µM |  |  | IC50 (Trypanosoma cruzi [12]): 13.9 µM; Activity (Trypanosoma cruzi [20]): >99%
